Results on eleven compounds are retold here after ChEMBL document CHEMBL1136156, “A specific anti-Helicobacter pylori agent NE2001: synthesis and its effect on the growth of H. pylori” (2003).

SMILES strings stand for the structures. Converted amounts (≈) assume the structure as drawn. Bounds are passed on as bounds.

Type in all cases: functional
For experiment [1], the system named is Staphylococcus aureus. The experiment in a line: Antibacterial activity against Staphylococcus aureus 209P JC was determined. Put shortly:
(§1)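 Agar dilution MIC on Mueller–Hinton agar for reference strains of other species. Compounds were dissolved in DMSO and serially diluted two-fold. Strains were stored at -80 °C before testing. MIC was taken as the minimum concentration completely inhibiting growth.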

The test system of experiment [2] is Escherichia coli. Nature of the experiment: Antibacterial activity against Escherichia coli K-12 was determined. The method, boiled down: as §1
Experiment [3] relates to Helicobacter pylori. The experiment in a line: Antibacterial activity against Helicobacter pylori ATCC 43504 was determined. The method, boiled down:
(§2)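 Agar dilution MIC on Columbia agar with 7% defibrinated sheep blood. Compounds were dissolved in DMSO and serially diluted two-fold. Inoculum was grown 24 h at 37 °C in Brucella broth with 5% fetal bovine serum under microaerophilic gas (5% O2, 10% CO2, 85% N2) and adjusted to about 10^8 CFU/mL, then streaked onto ~2 cm squares. Plates were incubated microaerophilically for 3 days at 37 °C. MIC was the lowest concentration giving complete growth inhibition.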

Experiment [4] concerns Enterococcus faecalis. Nature of the experiment: Antibacterial activity against Enterococcus faecalis was determined. Put shortly:
as §1

Experiment [5] relates to Helicobacter pylori. The experiment in a line: Antibacterial activity against Helicobacter pylori HP0018 was determined. The method, boiled down: (§3)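 Agar dilution MIC on Columbia agar with 7% defibrinated sheep blood. Compounds dissolved in DMSO and serially diluted twofold. Inoculum was H. pylori grown 24 h at 37 °C in Brucella broth with 5% fetal bovine serum under microaerophilic gas (5% O2, 10% CO2, 85% N2), adjusted to about 10^8 CFU/mL and streaked by loop. Plates were incubated microaerophilically for 3 days at 37 °C. MIC taken as the lowest concentration giving complete growth inhibition.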

The subject of experiment [6] is Helicobacter pylori. The experiment in a line: Antibacterial activity against Helicobacter pylori HP020 was determined. Put shortly: as §3
For experiment [7], the system named is Helicobacter pylori. Nature of the experiment: Antibacterial activity against Helicobacter pylori HP021 was determined. Put shortly: as §2
Experiment [8] concerns Klebsiella pneumoniae. Nature of the experiment: Antibacterial activity against Klebsiella pneumoniae was determined. Put shortly:
as §1

Experiment [9] concerns Helicobacter pylori. The experiment in a line: Antibacterial activity against Helicobacter pylori HP004 was determined. The method, boiled down:
as §3

The subject of experiment [10] is Helicobacter pylori. Nature of the experiment: Antibacterial activity against Helicobacter pylori HP003 was determined. The method, boiled down:
as §2

In experiment [11] the test system is Staphylococcus epidermidis. The experiment in a line: Antibacterial activity against Staphylococcus epidermidis was determined. The method, boiled down: as §1
In experiment [12] the test system is Morganella morganii. Nature of the experiment: Antibacterial activity against Morganella morganii was determined. The method, boiled down:
as §1

The test system of experiment [13] is Helicobacter pylori. The experiment in a line: Antibacterial activity against Helicobacter pylori HP0017 was determined. The method, boiled down:
as §2

Experiment [14] concerns Helicobacter pylori. The experiment in a line: Antibacterial activity against Helicobacter pylori HP0019 was determined. The method, boiled down:
as §2

In experiment [15] the test system is Helicobacter pylori. Nature of the experiment: Antibacterial activity against Helicobacter pylori HP022 was determined. The method, boiled down:
as §2

Experiment [16] has as its system Helicobacter pylori. The experiment in a line: Antibacterial activity against Helicobacter pylori HP008 was determined. Put shortly: as §2
Experiment [17] deals with Helicobacter pylori. The experiment in a line: Antibacterial activity against Helicobacter pylori HP007 was determined. The method, boiled down: as §2
The subject of experiment [18] is Helicobacter pylori. The experiment in a line: Antibacterial activity against Helicobacter pylori HP001 was determined. Put shortly: as §2
Experiment [19] deals with Helicobacter pylori. Nature of the experiment: Antibacterial activity against Helicobacter pylori HP0016 was determined. Put shortly: as §2

In the case of `Cl.N=C(N)NCc1ccc(C(=O)Oc2ccccc2)cc1`, the MIC in experiment [1] is greater than 64 µg/mL; in experiment [2], greater than 64 µg/mL; in experiment [3], 16 µg/mL.

As for `Cl.N=C(N)NCc1ccc(C(=O)O)cc1`, the MIC in experiment [1], in [2] and in experiment [3] was greater than 64 µg/mL each time.

As to `Cl.N=C(N)NCc1ccc(C(=O)Nc2ccccc2)cc1`, the MIC in experiment [1], in [2] and in experiment [3] was greater than 64 µg/mL each time.

`Cc1ccc(COC(=O)c2ccc(-c3ccc(OC(=O)c4ccc(CN=C(N)N)cc4)cc3)cc2)cc1.Cl`: the MIC was greater than 64 µg/mL in [1]; greater than 64 µg/mL in experiment [4]; greater than 64 µg/mL in experiment [2]; 0.4 µg/mL in [5]; 0.8 µg/mL in experiment [6]; 0.8 µg/mL in experiment [7]. The MIC in [8] was greater than 64 µg/mL; in [9] it was 0.8 µg/mL; in experiment [3], 0.8 µg/mL; in experiment [10], 0.8 µg/mL; in [11] it was greater than 64 µg/mL; in [12] it was greater than 64 µg/mL. Also, the MIC in experiment [13] worked out at 1.6 µg/mL; in experiment [14], 1.6 µg/mL; in experiment [15], 0.8 µg/mL; in experiment [16], 0.8 µg/mL; in experiment [17] it was 0.8 µg/mL; in experiment [18], 0.4 µg/mL. In addition, the MIC in [19] stood at 0.8 µg/mL.

On to `Cc1ccc(CO)cc1`, for which the MIC in experiment [1], in [2] and in [3] was greater than 64 µg/mL in each case.

For `Cc1ccc(COC(=O)c2ccc(-c3ccc(O)cc3)cc2)cc1`, the MIC in experiment [1] is greater than 64 µg/mL; in experiment [2], greater than 64 µg/mL; in experiment [3] it was 8 µg/mL (≈ 25.1 µM).

With `O=C(O)c1ccc(-c2ccc(O)cc2)cc1`, the MIC in experiment [1], in experiment [2] and in experiment [3] was greater than 64 µg/mL each time.

With `COC(=O)c1ccc(-c2ccc(O)cc2)cc1`, the minimum inhibitory concentration (MIC) in experiment [1], in [2] and in [3] was greater than 64 µg/mL each time.

Regarding `NCc1ccc(C(=O)O)cc1` [AMINOMETHYLBENZOIC ACID], the MIC in experiment [1], in experiment [2] and in experiment [3] was greater than 64 µg/mL throughout.

Take `CC1(C)S[C@@H]2[C@H](NC(=O)[C@H](N)c3ccc(O)cc3)C(=O)N2[C@H]1C(=O)O` [AMOXICILLIN]: the MIC in experiment [1] worked out at 0.2 µg/mL (≈ 0.547 µM); in [4], 0.78 µg/mL (≈ 2.13 µM); in experiment [2], 1.6 µg/mL (≈ 4.38 µM); in [5], 0.05 µg/mL (≈ 0.137 µM); in experiment [6] it was 0.05 µg/mL (≈ 0.137 µM); in [7] it was 0.025 µg/mL (≈ 0.0684 µM). Moreover, the MIC in [8] was 50 µg/mL (≈ 137 µM); in experiment [9] it was 0.05 µg/mL (≈ 0.137 µM); in experiment [3], 0.05 µg/mL (≈ 0.137 µM); in experiment [10], 0.05 µg/mL (≈ 0.137 µM); in experiment [11], 0.78 µg/mL (≈ 2.13 µM); in experiment [12], greater than 100 µg/mL. Moreover, the minimum inhibitory concentration (MIC) in [13] turned out to be 0.025 µg/mL (≈ 0.0684 µM); in [14], 0.05 µg/mL (≈ 0.137 µM); in experiment [15], 0.025 µg/mL (≈ 0.0684 µM); in experiment [16], 0.05 µg/mL (≈ 0.137 µM); in experiment [17] it was 0.05 µg/mL (≈ 0.137 µM); in experiment [18], 0.025 µg/mL (≈ 0.0684 µM). Also, it took 0.05 µg/mL (≈ 0.137 µM) to inhibit growth in experiment [19] (MIC).

Regarding `Cc1ncc([N+](=O)[O-])n1CCO` [METRONIDAZOLE], the MIC in [1] is greater than 100 µg/mL; in experiment [4] it was greater than 100 µg/mL; in experiment [2] it was greater than 100 µg/mL; in experiment [5] it was 8 µg/mL (≈ 46.7 µM); in experiment [6] it was 128 µg/mL (≈ 748 µM); in [7], 32 µg/mL (≈ 187 µM). Besides, the MIC is greater than 100 µg/mL in experiment [8]; 8 µg/mL (≈ 46.7 µM) in experiment [9]; 64 µg/mL (≈ 374 µM) in experiment [3]; 2 µg/mL (≈ 11.7 µM) in experiment [10]; greater than 100 µg/mL in experiment [11]; greater than 100 µg/mL in [12]. Further, the MIC in [13] was 64 µg/mL (≈ 374 µM); in [14], 32 µg/mL (≈ 187 µM); in experiment [15], 16 µg/mL (≈ 93.5 µM); in experiment [16], 32 µg/mL (≈ 187 µM); in [17], 16 µg/mL (≈ 93.5 µM); in [18], 4 µg/mL (≈ 23.4 µM). The compound also showed an MIC in [19] of 32 µg/mL (≈ 187 µM).
